Results as given in ChEMBL document CHEMBL1914324, “Discovery of novel spirocyclic inhibitors of fatty acid amide hydrolase (FAAH). Part 2. Discovery of 7-azaspiro[3.5]nonane urea PF-04862853, an orally efficacious inhibitor of fatty acid amide hydrolase (FAAH) for pain” (Bioorg Med Chem Lett, 2011).
Activity calls are given as the source filed them.

Columns and labels:
[1] = target: T1, Fatty-acid amide hydrolase 1 (Homo sapiens) (UniProt O00519); assay: Ratio of Kinact to Ki for human FAAH activity
T1 sequence (whole entry): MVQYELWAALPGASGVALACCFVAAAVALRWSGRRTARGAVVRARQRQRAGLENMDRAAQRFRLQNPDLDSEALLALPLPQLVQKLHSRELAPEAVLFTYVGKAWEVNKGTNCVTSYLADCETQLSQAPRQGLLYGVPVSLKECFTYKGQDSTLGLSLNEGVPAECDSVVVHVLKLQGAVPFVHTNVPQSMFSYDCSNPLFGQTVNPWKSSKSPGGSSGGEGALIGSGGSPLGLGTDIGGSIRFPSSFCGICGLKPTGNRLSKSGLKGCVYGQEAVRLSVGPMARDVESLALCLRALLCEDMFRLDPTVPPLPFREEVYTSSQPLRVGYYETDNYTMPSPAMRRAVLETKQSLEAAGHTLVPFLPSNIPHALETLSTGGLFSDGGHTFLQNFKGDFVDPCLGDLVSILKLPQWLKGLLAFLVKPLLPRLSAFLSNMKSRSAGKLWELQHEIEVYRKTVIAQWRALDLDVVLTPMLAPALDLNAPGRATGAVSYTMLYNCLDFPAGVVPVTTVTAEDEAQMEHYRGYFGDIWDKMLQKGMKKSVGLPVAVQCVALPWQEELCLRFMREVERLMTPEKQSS
Procedure, shortened: (§1)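 kinact/Ki determined against human and rat FAAH. Each value is the average of at least two independent determinations.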

[2] = Clearance in rat CFA model at 3 mg/kg, po; assay type: ADME, organism-based; set-up: dose 3 mg/kg, route oral; settings: in vivo
Procedure, shortened: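 Rats in the CFA model screened at a single oral dose of 3 mpk. Plasma compound concentrations determined, including at 24 h. Clearance estimated from the 3 h and 24 h time points.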

[3] = Inhibition of cytochrome P450; assay type: ADME
[4] = target: T2, Voltage-gated inwardly rectifying potassium channel KCNH2 (Homo sapiens, UniProt Q12809); assay: Inhibition of human ERG
Salmonella typhimurium = assay: Mutagenic activity in Salmonella Typhimurium by Ames test; assay type: toxicity, organism-based; settings: salmonella enterica subsp. enterica serovar typhimurium
[5] = target: T2, Voltage-gated inwardly rectifying potassium channel KCNH2; assay: Displacement of dofetilide from ERG
Rattus norvegicus [6] = species on record: Rattus norvegicus; assay: Antiinflammatory activity against rat CFA model assessed as minimum effective dose after 4 hrs; assay type: functional; settings: read-out: MED
Procedure, shortened: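 CFA inflammatory pain model in rats given compound orally. Paw withdrawal threshold assessed with von Frey filaments 4 h post dose. N = 8 animals/group; significance versus vehicle by ANOVA/Dunnett's (p <0.05). Minimum efficacious dose defined as exposure giving >95% FAAH inhibition.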

[7] = Volume of distribution at steady state in dog; assay type: ADME, organism-based, Canis lupus familiaris; settings: in vivo, read-out: Vdss
[8] = target: T1, Fatty-acid amide hydrolase 1 (Homo sapiens); assay: Inhibition of FAAH in human brain membrane using rhodamine-tagged fluorophosphonate probe at 100 uM by competitive activity-based protein profiling method; assay type: cell membranes
Procedure, shortened: (§2)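 Competitive activity-based protein profiling against >200 human serine hydrolases, FAAH included. Compound tested at 100 µM in human brain membrane and soluble liver proteomes. Residual hydrolase activity labelled with a rhodamine-tagged fluorophosphonate probe.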

[9] = Half life in rat CFA model at 3 mg/kg, po; assay type: ADME, organism-based; set-up: dose 3 mg/kg, route oral; settings: in vivo
[10] = Oral bioavailability in rat CFA model at 3 mg/kg; assay type: ADME, organism-based; settings: in vivo
Rattus norvegicus [11] = assay: Volume of distribution at steady state in rat CFA model at 3 mg/kg, po; assay type: ADME, organism-based; set-up: dose 3 mg/kg, route oral; settings: in vivo
Rattus norvegicus [12] = assay: Inhibition of FAAH in rat CFA model leukocytes assessed as residual activity using 3H-anandamide as substrate at 0.3 mg/kg, po after 4 hrs; assay type: functional, organism-based; set-up: dose 0.3 mg/kg
Procedure, shortened: (§3)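 Rats with CFA-induced inflammatory pain dosed orally. Brain tissue and leukocytes collected 4 h post dose. Residual FAAH activity measured with 3H-anandamide as substrate. n = 4 animals/group. PK, biomarker and behavioural samples taken from the same animals.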

[13] = Half life in dog; assay type: ADME, organism-based, Canis lupus familiaris; settings: in vivo
Rattus norvegicus [14] = assay: Inhibition of FAAH in orally dosed rat CFA model assessed as elevation of […]anandamide concentration in plasma after 4 hrs; assay type: functional, organism-based
[15] = Oral bioavailability in dog; assay type: ADME, organism-based, Canis lupus familiaris; settings: in vivo
[16] = target: T1, Fatty-acid amide hydrolase 1 (Homo sapiens); assay: Inhibition of FAAH in human liver proteomes using rhodamine-tagged fluorophosphonate probe at 100 uM by competitive activity-based protein profiling method; procedure, shortened: as §2
Rattus norvegicus [17] = assay: Inhibition of FAAH in rat CFA model at 3 mg/kg, po after 3 hrs; assay type: functional
[18] = Plasma concentration in rat CFA model at 3 mg/kg, po after 4 hrs; assay type: ADME, organism-based; set-up: dose 3 mg/kg, route oral
Procedure, shortened: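 CFA rats given compound orally; plasma sampled 4 h post dose. Compound levels determined by LC/MS. n = 4 animals/group.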

[19] = Clearance in dog; assay type: ADME, organism-based, Canis lupus familiaris; settings: in vivo
Rattus norvegicus [20] = assay: Inhibition of FAAH in orally dosed rat CFA model assessed as elevation of […]anandamide concentration in brain after 4 hrs; assay type: functional, organism-based
Rattus norvegicus [21] = assay: Inhibition of FAAH in rat CFA model brain isolates assessed as residual activity using 3H-anandamide as substrate at 0.3 mg/kg, po after 4 hrs; assay type: functional, organism-based; set-up: dose 0.3 mg/kg; procedure, shortened: as §3
[22] = Genotoxicity in micronucleus
[23] = target: T3, Fatty-acid amide hydrolase 1 (Rattus norvegicus) (UniProt P97612); assay: Ratio of Kinact to Ki for rat FAAH activity; procedure, shortened: as §1
T3 sequence (whole entry): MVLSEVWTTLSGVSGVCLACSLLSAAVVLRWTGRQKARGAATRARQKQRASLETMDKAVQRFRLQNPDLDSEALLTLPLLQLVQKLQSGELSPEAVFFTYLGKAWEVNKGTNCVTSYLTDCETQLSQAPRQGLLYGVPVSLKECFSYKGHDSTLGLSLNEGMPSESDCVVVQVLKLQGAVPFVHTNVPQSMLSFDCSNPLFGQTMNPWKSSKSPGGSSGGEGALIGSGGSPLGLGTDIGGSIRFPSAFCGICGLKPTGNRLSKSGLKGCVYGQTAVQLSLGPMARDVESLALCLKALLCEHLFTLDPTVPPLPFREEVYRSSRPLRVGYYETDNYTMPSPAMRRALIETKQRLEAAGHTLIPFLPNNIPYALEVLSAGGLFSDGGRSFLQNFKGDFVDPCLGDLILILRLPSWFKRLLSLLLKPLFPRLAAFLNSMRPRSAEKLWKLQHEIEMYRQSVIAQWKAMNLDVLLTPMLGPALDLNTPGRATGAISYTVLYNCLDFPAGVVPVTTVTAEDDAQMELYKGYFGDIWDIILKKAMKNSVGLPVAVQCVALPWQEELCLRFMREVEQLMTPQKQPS

T2 sequence (Q12809 whole entry): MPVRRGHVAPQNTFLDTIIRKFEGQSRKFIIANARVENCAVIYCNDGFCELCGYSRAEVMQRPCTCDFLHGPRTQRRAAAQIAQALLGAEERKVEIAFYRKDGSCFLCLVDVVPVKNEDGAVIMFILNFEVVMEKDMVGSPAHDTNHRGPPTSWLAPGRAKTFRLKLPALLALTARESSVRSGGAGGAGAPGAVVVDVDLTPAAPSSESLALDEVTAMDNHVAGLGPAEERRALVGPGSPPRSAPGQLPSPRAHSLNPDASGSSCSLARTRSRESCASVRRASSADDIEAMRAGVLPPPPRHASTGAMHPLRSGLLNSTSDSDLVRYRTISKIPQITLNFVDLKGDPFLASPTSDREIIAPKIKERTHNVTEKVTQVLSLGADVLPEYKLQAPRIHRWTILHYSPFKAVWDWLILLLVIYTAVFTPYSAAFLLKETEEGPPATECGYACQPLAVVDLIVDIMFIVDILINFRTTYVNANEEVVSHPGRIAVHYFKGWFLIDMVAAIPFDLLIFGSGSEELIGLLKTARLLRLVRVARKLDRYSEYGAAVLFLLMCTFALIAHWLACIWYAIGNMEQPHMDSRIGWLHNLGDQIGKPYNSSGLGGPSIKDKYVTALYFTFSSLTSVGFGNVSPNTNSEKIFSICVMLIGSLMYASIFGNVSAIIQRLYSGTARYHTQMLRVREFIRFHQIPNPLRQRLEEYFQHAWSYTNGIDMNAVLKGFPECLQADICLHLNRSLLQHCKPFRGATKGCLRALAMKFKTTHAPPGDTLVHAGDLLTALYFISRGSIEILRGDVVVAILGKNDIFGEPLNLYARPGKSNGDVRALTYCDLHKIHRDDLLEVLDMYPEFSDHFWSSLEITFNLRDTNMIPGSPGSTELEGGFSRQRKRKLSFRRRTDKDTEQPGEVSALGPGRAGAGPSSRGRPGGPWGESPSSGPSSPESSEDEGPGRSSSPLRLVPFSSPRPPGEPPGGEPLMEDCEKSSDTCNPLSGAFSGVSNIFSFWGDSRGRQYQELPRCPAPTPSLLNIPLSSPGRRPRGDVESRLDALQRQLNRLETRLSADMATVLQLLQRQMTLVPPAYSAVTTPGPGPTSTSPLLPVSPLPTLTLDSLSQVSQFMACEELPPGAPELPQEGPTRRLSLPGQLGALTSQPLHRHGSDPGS

Ratio [1]: 4190 M⁻¹ s⁻¹
CL/F [2]: 8.5 mL/min/kg
inhibition (INH) [3]: Not Active
Vd [7]: 5 L/kg
inhibition [8]: Active
half-life [9]: 7.1 h
bioavailability [10]: 53%
Vdss (Rattus norvegicus [11]): 3.4 L/kg
half-life [13]: 7.8 h
bioavailability [15]: 33%
inhibition [16]: Active
concentration at 4 h [18]: 459 nM
clearance [19]: 11.1 mL/min/kg
Ratio [23]: 5820 M⁻¹ s⁻¹
SMILES: Cc1noc(NC(=O)N2CCC3(CC2)CC(c2ccc(F)c(Cl)c2)C3)c1C
inhibition (INH) [4]: Not Active
Activity (Salmonella typhimurium): Non-toxic
inhibition (INH) [5]: Not Active
minimal effective dose (Rattus norvegicus [6]): 0.3 mg/kg
inhibition (Rattus norvegicus [12]): Active
inhibition (Rattus norvegicus [14]): Dose-dependent effect
activity call (active/not active) (Rattus norvegicus [17]): Active
minimal effective dose (Rattus norvegicus [17]; read-out: MED): 0.3 mg/kg
inhibition (Rattus norvegicus [20]): Dose-dependent effect
inhibition (Rattus norvegicus [21]): Active
Activity [22]: Non-toxic
